From ChEMBL document CHEMBL4699643, “γ-Ketobenzyl-Modified Nucleoside Triphosphate Prodrugs as Potential Antivirals” (J Med Chem, 2020) come the findings set out here.

The structures appear in SMILES notation. A value given as a limit tells only on which side of the number the result lay.

Data set [1] has as its system Human immunodeficiency virus 1. Description: Antiviral activity against HIV1 3B infected in human CEM/0 cells assessed as inhibition of virus-induced syncytia cell formation measured after 4 to 5 days by microscopic analysis. It counts as functional, organism-based. Particulars: Human immunodeficiency virus 1, 3B, CCRF-CEM. The gist of the method: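 Syncytium-inhibition assay in wild-type CEM/0 or TK-deficient CEM/TK⁻ cells, ~3 × 10⁵ cells/mL, infected with 100 CCID₅₀/mL HIV-1(III_B) or HIV-2(ROD), with serial compound dilutions. Incubated 4−5 days at 37 °C in humidified CO₂ atmosphere. Giant cells scored microscopically; EC₅₀ is the concentration halving HIV-induced giant cell formation. Values are the mean ± SD of n = 2−3 independent experiments.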

The nature of data set [2]: Stability in human CEM/0 cell extract assessed as parent compound remaining up to 98 hrs by HPLC analysis. Particulars: read-out: Stabilty. It counts as ADME, tissue-based, CCRF-CEM. The essentials:
(§1)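 Extract preparation: CEM CD4⁺ T-cells grown in RPMI-1640 to ~3 × 10⁶ cells/mL, washed in cold PB, resuspended at 10⁸ cells/mL, sonicated, clarified at 10,000 rpm and stored at −80 °C. Compounds from 50 mM DMSO stock (diluted to 6.0 mM in DMSO) incubated in the extract. Reactions stopped with THF, put on ice, centrifuged and filtered.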

Data set [3] is described as follows: Substrate activity at human DNA polymerase gamma assessed as increase in primer extension incubated at 37 degC for 60 mins and at 80 degC for 3 mins in presence of fluorescent-lebelled dATP, dCTP and dGTP by PAGE analysis. It counts as ADME. Particulars: 1.05 h, time 63 min. The essentials:
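Human DNA polymerase γ (4 U) with Cy3-primer/template duplex 0.20 μM in 60 mM Tris-HCl pH 8, 5 mM MgOAc, 1.0 mM DTT, 0.1 mM spermine, 0.01% BSA. Preincubated 5 min at 37 °C without nucleotides, then run 60 min at 37 °C with nucleotides 250 μM, then 80 °C for 3 min. Denaturing 15% PAGE with fluorescence imaging.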

Data set [4] concerns Human immunodeficiency virus 2. The experiment in a line: Antiviral activity against HIV2 ROD infected in human TK-deficient […] cells assessed as inhibition of viral-induced giant cell formation incubated for 4 to 5 days by microscopy. The settings on record: Human immunodeficiency virus 2, ISOLATE ROD.
Data set [5] can be described thus: Substrate activity at HIV reverse transcriptase assessed as increase in primer extension incubated at 37 degC for 15 mins in presence of radiolabeled dATP, dCTP, and dGTP by PAGE analysis. Particulars: human immunodeficiency virus, 0.25 h. It counts as ADME. The gist of the method:
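Template 30-mer annealed to a ³²P-labelled 25-mer primer (95 °C, then cooled to −20 °C over 3 h; 20 mM Tris-HCl pH 7.6, 50 mM NaCl). Reaction: 50 mM Tris-HCl pH 8.6, 10 mM MgCl₂, 40 mM KCl, nucleotides 66 μM, HIV-RT 0.2 U, duplex 0.32 μM. Run 15 min at 37 °C, stopped at 80 °C for 3 min. Resolved on denaturing 15% PAGE and read by phosphorimaging.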

The nature of data set [6]: Cytotoxicity against human CEM/0 CD4+ T cells assessed as reduction in cell viability. It counts as cell-based, CCRF-CEM. The gist of the method: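 Cytostatic readout: CC₅₀ is the compound concentration inhibiting CEM CD4⁺ T-cell proliferation by 50%. Values are the mean ± SD of n = 2−3 independent experiments.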
Data set [7] is described as follows: Chemical stability of compound in PBS at pH 7.3 by RP18-HPLC analysis. It counts as physicochemical. Particulars: buffer. The essentials:
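From 50 mM DMSO stocks, diluted to 1.9 mM hydrolysis solutions in water/DMSO. Reaction started by adding phosphate buffer (50 mM, pH 7.3; 25 mM also stated). Incubated at 37 °C with time-course sampling. Starting material and products (γ-kb-NTP, d4TDP, thymine) followed by analytical rp18 HPLC, from which t½ was calculated.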

Data set [8] is described as follows: Stability of compound in human CEM/0 cell extract assessed as half life by RP18-HPLC analysis. It counts as ADME, tissue-based, CCRF-CEM. The essentials: as §1
For data set [9], the system named is Human immunodeficiency virus 2. Description: Antiviral activity against HIV2 ROD infected in human CEM/0 cells assessed as inhibition of virus-induced syncytia cell formation measured after 4 to 5 days by microscopic analysis. The settings on record: Human immunodeficiency virus 2, ISOLATE ROD, CCRF-CEM.
Data set [10] in a line: Prodrug conversion in PBS buffer at pH 7.3 assessed as pig liver esterase-mediated cleavage of ketobenzyl-residue measured over 800 hrs by HPLC analysis. It counts as ADME, Sus scrofa. Particulars: pH 7.3, 800 h.

Broadly, the EC50 is the midpoint of the concentration-response curve. A word on the CC50: it is the concentration at which the toxic effect on the cells reaches its halfway point. Broadly, the half-life is the time needed for the level to fall by half in the phase considered. As for `CCCCCCCCCC(=O)c1ccc(COP(=O)(O)OP(=O)(O)OP(=O)(O)OC[C@H]2O[C@@H](n3cc(C)c(=O)[nH]c3=O)C[C@@H]2O)cc1`, the figures for the concentration for a half-maximal effect (EC50) in data set [1], in [4] and in [9] were 6.6 µM, > 10 µM and 8.8 µM, respectively. Further, the remaining at 98 h in data set [2] is 98%. The Activity result is given as “Not Active” in data set [3] and “Active” in [5]. The CC50 in [6] was 10 µM. For the same compound, the Stabilty result in data set [7] was “Stable”. The half-life in data set [8] was > 30 h. In addition, in [10], the Drug metabolism result is listed as “Metabolite_Notdetected”.
